ChEMBL document CHEMBL5107970, “Synthesis of a fluorinated pyronin that enables blue light to rapidly depolarize mitochondria” (RSC Med Chem, 2022)
Calls of active or inactive are those of the source. The calls are words filed in the database; no cut-off is given here.

Columns and labels:
HeLa [1] = assay: Induction of reactive oxygen species generation in human HeLa cells assessed as fold increase in ROS level by measuring nuclear fluorescence at 2 uM incubated for 60 mins followed by blue-light irradiation for 1 mins in presence of dihydroethidium by confocal microscopy; format: functional; settings: time 61 min, 1.017 h
Method in brief: (§1)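 HeLa cells seeded 20,000/well and grown 16 h. Pyronin 2 μM for 1 h at 37 °C, then DHE 5 μM for 1 h, then two washes with complete medium. Irradiation was 488 nm laser scanning at 25% power. ROIs drawn around nuclei to give mean ethidium fluorescence. Antimycin A 20 μM served as positive control; DHE-only cells were irradiated 1 or 2 min.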

Albumin = Albumin (Bos taurus, UniProt P02769); assay: Stability of the compound assessed as bovine serum albumin mediated drug degradation at 10 uM incubated for 1 hrs followed by blue-light irradiation for 10 mins by fluorescence spectroscopy; format: ADME; settings: cattle, 1.167 h, time 70 min
Albumin, sequence (P02769 whole entry): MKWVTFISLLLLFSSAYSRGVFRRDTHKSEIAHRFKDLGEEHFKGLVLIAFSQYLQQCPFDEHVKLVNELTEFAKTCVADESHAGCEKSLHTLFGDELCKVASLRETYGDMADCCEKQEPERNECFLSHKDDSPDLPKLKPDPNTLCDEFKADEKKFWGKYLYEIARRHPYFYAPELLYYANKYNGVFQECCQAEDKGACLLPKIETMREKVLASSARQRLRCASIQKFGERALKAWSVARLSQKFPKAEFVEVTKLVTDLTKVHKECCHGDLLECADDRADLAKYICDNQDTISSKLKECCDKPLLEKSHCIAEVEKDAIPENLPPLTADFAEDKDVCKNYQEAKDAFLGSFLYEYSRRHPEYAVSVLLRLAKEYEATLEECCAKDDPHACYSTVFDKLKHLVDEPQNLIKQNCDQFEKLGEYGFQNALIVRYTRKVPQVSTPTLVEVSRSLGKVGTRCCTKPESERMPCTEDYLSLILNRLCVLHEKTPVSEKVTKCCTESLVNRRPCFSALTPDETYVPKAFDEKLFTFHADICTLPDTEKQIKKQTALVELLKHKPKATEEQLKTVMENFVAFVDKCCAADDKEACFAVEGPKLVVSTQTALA

HeLa [2] = assay: Induction of mitochondrial membrane potential depolarization in human HeLa cells assessed as diffuse fluorescence from mitochondria to cytoplasm and nucleus at 10 uM incubated for 1 hrs in presence of blue-light irradiation by MitoTracker Deep red and LysoTracker red staining based confocal laser scanning microscopy; format: functional, cell-based
Method in brief: (§2)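 Live HeLa cells seeded 20,000/well and grown 24 h, then loaded with probe 10 μM for 1 h at 37 °C (0.1% DMSO). Then either irradiated at 488 nm for 60 s or given CCCP 10 μM for 5 min. Unwashed cells imaged by confocal (Ex. 488 nm, Em. 500–600 nm) and DIC.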

[3] = Cytotoxicity against human Jurkat cells assessed as reduction in cell viability incubated for 48 hrs by flow cytometry; format: toxicity, cell-based
[4] = Drug distribution in human HeLa cells assessed as fluorescence in mitochondria at 2 uM incubated for 1 hrs by confocal laser scanning microscopy; format: ADME
HeLa [5] = assay: Induction of mitochondrial membrane potential depolarization in human HeLa cells assessed as fluorescence in nucleoli at 10 uM incubated for 60 mins followed by blue-light irradiation for 60 sec by MitoTracker Deep Red staining based confocal laser scanning microscopy; format: functional, cell-based; settings: time 61.0 min; method in brief: as §2
[6] = Stability of the compound assessed as bovine serum albumin mediated drug degradation at 10 uM incubated for 1 hrs by fluorescence spectroscopy; format: ADME; settings: cattle
[7] = Stability in human Jurkat lymphocytes assessed as half life in mitochondria at 10 uM incubated for 1 hrs by flow cytometry; format: ADME
HeLa [8] = assay: Induction of mitochondrial membrane potential depolarization in human HeLa cells assessed as fluorescence in nucleoli at 10 uM preincubated for 60 mins followed by CCCP treatment and measured after 5 mins by MitoTracker Deep Red and LysoTracker red staining based confocal laser scanning microscopy; format: functional, cell-based; settings: time 65.0 min; method in brief: as §2
HeLa [9] = assay: Induction of reactive oxygen species generation in human HeLa cells assessed as increase in ROS level at 2 uM incubated for 1 hr in presence of dihydroethidium by confocal microscopy; format: functional, cell-based; method in brief: as §1
[10] = Drug distribution in human HeLa cells assessed as fluorescence in mitochondria at 10 uM incubated for 1 to 3 hrs by MitoTracker Deep Red staining based confocal laser scanning microscopy; format: ADME; settings: time 1-3 hrs
Method in brief: (§3)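 HeLa cells seeded 20,000/well on chambered coverslips and grown 24 h. Compound diluted 1,000-fold from DMSO stock into complete medium (0.1% DMSO) and given at 37 °C, then co-imaged with MitoTracker Deep Red or LysoTracker Red. Live-cell confocal imaging with 63X oil objective, without washing.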

[11] = Stability of compound in ethanol at 5 uM incubated for 1 hrs by fluorescence spectroscopy; format: physicochemical
HeLa [12] = assay: Induction of reactive oxygen species generation in human HeLa cells assessed as fold increase in ROS level by measuring nuclear fluorescence at 2 uM incubated for 60 mins followed by blue-light irradiation for 2 mins by confocal microscopy; format: functional; settings: time 62 min, 1.033 h; method in brief: as §1
[13] = Cytotoxicity against human HeLa cells assessed as reduction in cell viability incubated for 48 hrs by flow cytometry; format: toxicity, cell-based
HeLa [14] = assay: Induction of reactive oxygen species generation in human HeLa cells assessed as increase in ROS level at 20 uM incubated for 1 hr in presence of dihydroethidium by confocal microscopy; format: functional, cell-based
Method in brief: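 HeLa cells were seeded at 20,000 per well in chambered coverslips and grown 16 h before treatment at 37 °C. Dihydroethidium (5 µM) was then added for 1 h, and cells were washed twice with complete medium. Confocal imaging followed. Ethidium signal was quantified as mean fluorescence in regions of interest drawn around nuclei.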

[15] = Drug distribution in human HeLa cells assessed as fluorescence in lysosome at 10 uM incubated for 1 to 3 hrs by LysoTracker red staining based confocal laser scanning microscopy; format: ADME, cell-based; settings: time 1-3 hrs; method in brief: as §3

Which “fold change (FC)” value (HeLa [1]) does the source give for CCN(CC)c1cc2oc3cc(=[N+](CC)CC)c(F)cc-3cc2cc1F.O=C([O-])C(F)(F)F here?
Its value is 1.5.

What about the Stability (Albumin) of the same molecule?
The Stability was “Unstable”.

And the Activity (HeLa [2])?
Its Activity is “Active”.

What about the IC50 at 48 h [3] of the same molecule?
Its IC50 at 48 h is 1000 nM.

And the Activity [4]?
Its Activity is “Active”.

And the Activity (HeLa [5])?
The Activity was “Active”.

And the Stability [6]?
Its Stability is “Unstable”.

And the half-life at 10 µM [7]?
Its half-life at 10 µM is 12 min.

What about the Activity (HeLa [8]) of the same molecule?
The Activity was “Active”.

What about the Activity (HeLa [9]) of the same molecule?
The Activity was “Active”.

What about the Drug uptake [10] of the same molecule?
Its Drug uptake is “Active”.

And the Stability [11]?
The Stability was “Stable”.

What about the “fold change (FC)” value (HeLa [12]) of the same molecule?
The value was 2.7.

What about the IC50 at 48 h [13] of the same molecule?
The IC50 at 48 h was 9 µM.

What does the source list for CCN(CC)c1cc2oc3cc(N(CC)CC)c(F)cc3c(=O)c2cc1F?
IC50 at 48 h [3]: 17000 nM; half-life at 10 µM [7]: 5 min; IC50 at 48 h [13]: 51 µM

Which half-life at 10 µM [7] does the source give for COC(=O)c1ccccc1-c1c2ccc(=N)cc-2oc2cc(N)ccc12.Cl [RHODAMINE123] here?
Its half-life at 10 µM is > 1000 min.

With CCCCCC[C@H]1C(=O)O[C@H](C)[C@H](NC(=O)c2cccc(NC=O)c2O)C(=O)O[C@@H](C)[C@@H]1OC(=O)CC(C)C as the molecule, how does the Activity (HeLa [14]) read?
The Activity was “Active”.

Which IC50 at 48 h [3] does the source give for O=C([O-])C(F)(F)F.c1cc(=[N+]2CCC2)cc2oc3cc(N4CCC4)ccc3cc1-2 here?
The IC50 at 48 h was 200 nM.

What about the half-life at 10 µM [7] of the same molecule?
The half-life at 10 µM was 30 min.

And the Drug uptake [10]?
The Drug uptake was “Active”.

And the Stability [11]?
The Stability was “Stable”.

What about the IC50 at 48 h [13] of the same molecule?
The IC50 at 48 h was 3 µM.

With Fc1cc2cc3cc(F)c(=[N+]4CCC4)cc-3oc2cc1N1CCC1.O=C([O-])C(F)(F)F as the molecule, how does the IC50 at 48 h [3] read?
The IC50 at 48 h was 900 nM.

And the half-life at 10 µM [7]?
The half-life at 10 µM was 15 min.

And the Stability [11]?
Its Stability is “Stable”.

And the IC50 at 48 h [13]?
The IC50 at 48 h was 15 µM.

Which results are given for CCNc1c2cc(F)c(=[N+](CC)CC)cc-2oc2cc(N(CC)CC)c(F)cc12.O=C([O-])C(F)(F)F?
IC50 at 48 h [3]: 800 nM; half-life at 10 µM [7]: 60 min; Drug uptake [15]: Active; Drug uptake [10]: Active; IC50 at 48 h [13]: 3 µM

With CCN(CC)c1ccc2cc3ccc(N(CC)CC)cc3[o+]c2c1.[Cl-] as the molecule, how does the IC50 at 48 h [3] read?
Its IC50 at 48 h is 100 nM.

And the Activity [4]?
Its Activity is “Active”.

What about the half-life at 10 µM [7] of the same molecule?
The half-life at 10 µM was 6 min.

And the Activity (HeLa [9])?
The Activity was “Active”.

What about the Stability [11] of the same molecule?
The Stability was “Stable”.

And the IC50 at 48 h [13]?
Its IC50 at 48 h is 2 µM.
